In publication PMC2966122 (The Journal of Biological Chemistry, 2010):
Values belong to the molecule of their own block, whether it stands above or below them.

How the values were obtained:
[1] = Glycan array binding of FITC-labeled galectins; conditions: for Affinity for sialylated (and sulfated) galactosides on the array: site B; for Glycans bound on the array (overall): all glycans of the array; for Glycans bound on the array: 200 μg/ml galectin
Summary of the method: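 The printed array carries 406 glycans, six spots each, on NHS-activated glass. FITC-galectins at 200 μg/ml in Tris-buffered saline pH 7.4 (2 mM CaCl2, 2 mM MgCl2, 1% BSA, 0.05% Tween 20) were incubated 60 min at room temperature in the dark under a coverslip, then washed and dried. Slides were scanned at 488 nm and read as RFU (ceiling 40,000). Highest and lowest spots were dropped and the remaining four averaged.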

[2] = Fluorescence anisotropy; format: binding; conditions: for Affinity for 3-sialylated galactosides: probes 6–9 (6–8 for Xenopus); for Affinity for 3-sialylated galactosides / Affinity for GlcNAcβ1–3-substituted galactosides: relative to human wild type galectin-3; for Affinity for GlcNAcβ1–3-substituted galactosides: probes 9–15; for Binding to glycans where LacNAc or Galβ1–3GlcNAc is likely in site C-D: e.g. probes 2, 3, 7 and 8
Summary of the method: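 Equilibrium fluorescence anisotropy with 0.1 μM fluorescein-tagged saccharide probe (15 probes) titrated with 0.05–80 μM lactose-freed galectin. Read at room temperature and after incubation on ice (about 4 °C), ex 485/em 520 nm. Kd derived from the binding curve using probe-alone (A0) and saturated (Amax) anisotropy, with Amax extrapolated for partial curves. Not detected if anisotropy stayed ≤50 mA at 50 μM galectin.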

[3] = tested on: TNFα-primed neutrophils; test: NADPH oxidase activation of TNFα-primed neutrophils; format: cell-based, human; conditions: for Activation of primed neutrophils (release of oxygen radicals): dose response relative to wild type galectin-3 run in parallel, up to 3.5 μM
Summary of the method: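 Human neutrophils (1 × 10^7/ml) were primed 20 min at 37 °C with TNFα 10 ng/ml. Tubes held 10^6 cells and were equilibrated 5 min at 37 °C before galectin was added. Chemiluminescence was recorded continuously. Extracellular superoxide was read with HRP (4 units) plus isoluminol (6 × 10^-5 M). Intracellular ROS was read with SOD (50 units), catalase (2000 units) and luminol (2 × 10^-5 M). Peak responses were normalized to the parallel 3.5 μM wild-type peak.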

[4] = tested on: neutrophils; test: Galectin binding to neutrophils; format: cell-based, human; conditions: FITC-labeled galectin 40 μg/ml
Summary of the method: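 Human blood neutrophils from buffy coats (dextran sedimentation, Ficoll-Paque) were pretreated at 37 °C with or without TNFα, or held at 4 °C without it. They were then incubated 1 h at 4 or 37 °C with FITC-galectin (40 μg/ml) and washed twice in PBS/0.02% NaN3/EDTA. Flow cytometry gave geometric mean fluorescence from three neutrophil batches (mean, S.E.), with paired one-tailed t tests.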

[5] = tested on: SKBR3 cells; test: Localization of EGFP-galectin-3 and mutants in transfected cells; format: cell-based, human; conditions: EGFP fusion protein; for Entry into vesicles: stably transfected
Summary of the method: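 SKBR3 breast cancer cells were Lipofectamine-transfected with pEGFP-C1 EGFP-galectin-3 constructs and grown in RPMI 1640/10% FBS with 1 mg/ml G418 for ≥2 weeks to obtain stable lines. Cells were grown 1–2 days on coverslips, fixed in 4% paraformaldehyde, mounted with DAPI and viewed by epifluorescence microscopy. Fluorescent vesicles (dots) per cell were counted in 300 cells per construct.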

[6] = cited from earlier work
[7] = tested on: neutrophils; conditions: cited from earlier work
[8] = tested on: MDCK cells; conditions: EGFP fusion protein in MDCK cells; cited from earlier work
[9] = tested on: Shigella bacteria; conditions: cited from earlier work
[10] = tested on: intracellular anti-apoptotic effect; conditions: cited from earlier work
[11] = tested on: N-Ras to K-Ras activation; conditions: cited from earlier work
[12] = cited from earlier work; remark: listed apart in the source
[13] = cited from earlier work; remark: listed apart in the source
[14] = compared with human galectin-3; cited from earlier work

Molecule: K176L/N180T: Human galectin-3 double mutant obtained by a mistake in primer design
Affinity for some of the longer GlcNAcβ-extended galactosides ([2]; compared with K176L): slightly increased affinity
Concentration inducing significant neutrophil activation ([3]; TNFα-primed neutrophils): ≤ 0.2 µM
Activation of primed neutrophils (release of oxygen radicals) [3]: clearly increased potency

Molecule: R186S: Human galectin-3 mutant replacing Arg-186 with Ser (site D)
Glycans bound on the array (overall) [1]: bound only one glycan
Binding to glycans where LacNAc or Galβ1–3GlcNAc is likely in site C-D [2]: lost binding
Affinity for glycans with Lac in site C-D ([2]; relative to wild type): retained reduced affinity
Binding to primed and non-primed neutrophils [4]: did not bind any of the neutrophil preparations
Entry into vesicles [5]: not visible in vesicles
Ability to bind human serum glycoproteins [6]: completely lost the ability to bind human serum glycoproteins
Ability to promote the phagocytosis of apoptotic cells by neutrophils [7]: lost
Vesicle entry and apical targeting of glycoproteins [8]: did not enter vesicles and did not direct apical targeting of glycoproteins
Accumulation around invading Shigella bacteria [9]: did not accumulate around invading Shigella bacteria

Molecule: G182A: Human galectin-3 point mutant near site C, Gly-182 to Ala
Binding to Galβ1–3GlcNAc containing glycans on the array ([1]; relative to wild type): preferentially, although not exclusively, lost binding
Entry into vesicles [5]: much fewer in number per cell
Intracellular anti-apoptotic effect [10]: lost
Induction of a shift from N-Ras to K-Ras activation [11]: lost

B1: Mouse galectin-3: Recombinant mouse galectin-3 orthologue (protein, UniProt P16110 2-264, looked up)
Galectin-3: ADSFSLNDALAGSGNPNPQGYPGAWGNQPGAGGYPGAAYPGAYPGQAPPGAYPGQAPPGAYPGQAPPSAYPGPTAPGAYPGPTAPGAYPGQPAPGAFPGQPGAPGAYPQCSGGYPAAGPYGVPAGPLTVPYDLPLPGGVMPRMLITIMGTVKPNANRIVLDFRRGNDVAFHFNPRFNENNRRVIVCNTKQDNNWGKEERQSAFPFESGKPFKIQVLVEADHFKVAVNDAHLLQYNHRMKNLREISQLGISGDITLTSANHAMI
Affinity for GlcNAcβ1–3-substituted galactosides [2]: lower affinity for all the saccharide probes tested and most significantly for the ones extended by GlcNAcβ
Affinity for all the saccharide probes tested ([2]; relative to human galectin-3): lower affinity

B2: Rat galectin-3: Rat galectin-3 orthologue, not available for study here; literature data (protein, UniProt P08699 2-262, looked up)
Galectin-3: ADGFSLNDALAGSGNPNPQGWPGAWGNQPGAGGYPGASYPGAYPGQAPPGGYPGQAPPSAYPGPTGPSAYPGPTAPGAYPGPTAPGAFPGQPGGPGAYPSAPGAYPSAPGAYPATGPFGAPTGPLTVPYDMPLPGGVMPRMLITIIGTVKPNANSITLNFKKGNDIAFHFNPRFNENNRRVIVCNTKQDNNWGREERQSAFPFESGKPFKIQVLVEADHFKVAVNDVHLLQYNHRMKNLREISQLGIIGDITLTSASHAMI
Lower affinity for NeuAcα2–3Lac [14]: ~5 fold

Now from value to molecule, other results behind:

Affinity for glycans with GalNAcα in site B on the array ([1]; but not those with Galα (blood group B type)): selective loss of affinity
Molecule: A146Q: Human galectin-3 point mutant in site B, Ala-146 to Gln
Affinity for 3-sialylated galactosides [2]: slightly reduced affinity
Affinity for GlcNAcβ1–3-substituted galactosides [2]: retained affinity, albeit lower

Affinity for sialylated (and sulfated) galactosides on the array ([1]; relative to wild type): lost affinity
Molecule: K176L: Human galectin-3 point mutant in site B, Lys-176 to Leu
Affinity for 3-sialylated galactosides [2]: lost affinity
Affinity for GlcNAcβ1–3-substituted galactosides [2]: significantly better than wild type galectin-3
Activation of primed neutrophils (release of oxygen radicals) [3]: clearly increased potency
Binding to primed and non-primed neutrophils [4]: about equally well
Increase in binding after TNFα priming [4]: 30–50%

Glycans bound on the array (overall) [1]: bound a few more glycans
Background binding, maximum ([1]; remaining 227 glycans not expected to bind galectins): 2674 RFU
Binding to glycans where LacNAc or Galβ1–3GlcNAc is likely in site C-D [2]: lost binding
Molecule: R186I: Human galectin-3 mutant replacing Arg-186 with Ile, as found in galectin-8N
Affinity for glycans with Lac in site C-D ([2]; relative to wild type): retained reduced affinity

Affinity for sialylated (and sulfated) galactosides on the array ([1]; relative to wild type): lost affinity
Molecule: R144S: Human galectin-3 point mutant in site B, Arg-144 to Ser
Affinity for the GalNAcα extended galactoside ([2]; probe 5 (A-tetrasaccharide), relative to wild type): increased affinity
Affinity for 3-sialylated galactosides [2]: lost affinity
Affinity for GlcNAcβ1–3-substituted galactosides [2]: lost affinity

Binding of galactosides with 3-linked N-glycoloyl neuraminic acid (NeuGc) ([1]; compared with NeuAc): equally well
Glycans bound on the array ([1]; glycans with a LacNAc available for binding in site C-D): 45 of 94
Glycans bound on the array ([1]; glycans with available Galβ1–3GlcNAc): 15 of 36
Glycans bound on the array ([1]; glycans with only Galβ1–3GalNAc available): did not bind at all
Glycans bound on the array ([1]; glycans with only lactose available): 6 of 24
Molecule: wild type galectin-3: Recombinant human galectin-3 produced in E. coli; expressed as EGFP fusion in SKBR3 cells
Binding to primed and non-primed neutrophils [4]: about equally well
Increase in binding after TNFα priming [4]: 30–50%
Entry into vesicles [5]: entered vesicles in some of the cells
Cells with dots (galectin containing vesicles) ([5]; depending on how confluent the cells were): 15–30 % of cells
Enhancement of binding affinity by addition of GalNAcα1–3 or Galα1–3 [12]: 10–25 fold
Affinity for Galβ1–3GalNAc lower than for LacNAc [13]: 10–50 fold
